Experiments:
[1] = Displacement of [3H]di-o-tolylgluanidine from sigma 2 receptor in rat liver membranes at 1 uM after 2 hrs by scintillation counting; settings: Membrane
[2] = biological target: Sigma non-opioid intracellular receptor 1 (Cavia porcellus, UniProt Q60492); assay: Displacement of [3H]-(+)-pentazocine from sigma 1 receptor in guinea pig brain membranes after 2 hrs by scintillation counting; assay type: cell membranes, Membrane
[3] = biological target: Sigma non-opioid intracellular receptor 1 (Cavia porcellus) (UniProt Q60492); assay: Displacement of [3H]-(+)-pentazocine from sigma 1 receptor in guinea pig brain membranes at 1 uM after 2 hrs by scintillation counting; assay type: cell membranes; settings: Membrane
Summary of the method: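 Guinea pig brain membranes (about 100 µg protein) incubated with 2 nM [3H]-(+)-pentazocine and 1 µM test compound in 50 mM TRIS pH 7.4 at 37 °C for 120 min. Filtered, then counted by scintillation. […] Result given as % inhibition of radioligand binding.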

[4] = Selectivity ratio of Ki for sigma 2 receptor in rat liver membranes to Ki for sigma 1 receptor in guinea pig brain membranes; assay type: cell membranes
[5] = Displacement of [3H]di-o-tolylgluanidine from sigma 2 receptor in rat liver membranes after 2 hrs by scintillation counting; assay type: cell membranes, Membrane
Summary of the method: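 Rat liver membranes (sucrose homogenate; pellet held 30 min at room temperature in 50 mM TRIS pH 8.0; 100 µg protein) incubated with 3 nM [3H]DTG and test compound at 10^-10 to 10^-5 M, at room temperature for 120 min. […] Nonspecific binding with 10 µM DTG. Filtration, then scintillation counting. Duplicates. Ki by Cheng-Prusoff from IC50, mean ± SEM, n = 3.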

Mus musculus = organism: Mus musculus; assay: Analgesic activity in mouse by acetic acid writhing test; assay type: functional

Sequence of Sigma non-opioid intracellular receptor 1 (Q60492 whole entry): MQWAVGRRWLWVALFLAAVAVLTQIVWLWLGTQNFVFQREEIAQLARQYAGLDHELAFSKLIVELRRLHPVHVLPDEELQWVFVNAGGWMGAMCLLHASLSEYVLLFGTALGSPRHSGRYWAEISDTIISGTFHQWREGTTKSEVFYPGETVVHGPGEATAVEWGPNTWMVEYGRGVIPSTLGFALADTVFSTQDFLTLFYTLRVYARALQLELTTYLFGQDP
Sequence of Sigma non-opioid intracellular receptor 1 (Cavia porcellus) (Q60492 whole entry): as above

Row | Compound | inhibition [1] [%] | Ki [2] [nM] | inhibition [3] [%] | Ratio Ki [4] | Ki [5] [nM] | ED50 (Mus musculus) [mg/kg]
1 | CCN1CCC2(CC1)OC(CCO)Cc1ccccc12 (racemic) | 0 |  | 0 |  |  | 
2 | Cc1ccccc1NC(=N)Nc1ccccc1C [DITOLYLGUANIDINE] |  |  |  |  | 20.2 | 
3 | CCCCN1CCC2(CC1)OC(CCO)Cc1ccccc12 (racemic) | 13 | 60 |  |  |  | 
4 | COC(=O)C[C@@H]1Cc2ccccc2[C@H](CN2CCCCC2)O1 (racemic) | 7 | 510 |  |  |  | 
5 | CN1CCC2Cc3ccccc3C(C1)O2 (stereo not drawn) |  |  |  |  |  | 20
6 | COC(=O)C[C@@H]1Cc2ccccc2[C@H](CCN2CCC(c3ccccc3)CC2)O1 (racemic) |  | 38 |  | 2.8 | 107 | 
7 | OCCC1Cc2ccccc2C2(CCN(Cc3ccccc3)CC2)O1 (racemic) | 0 | 20 |  |  |  | 
8 | OCCC1Cc2ccccc2C2(CCN(CCCc3ccccc3)CC2)O1 (racemic) |  | 20 |  | 30 | 617 | 
9 | OCC[C@@H]1Cc2ccccc2[C@H](CCN2CCCCC2)O1 (racemic) | 14 |  | 4 |  |  | 

Second part, led by results:

Row | inhibition [1] [%] | Ki [2] [nM] | inhibition [3] [%] | Ratio Ki [4] | Ki [5] [nM] | Compound | ED50 (Mus musculus) [mg/kg]
10 | 0 | > 1000 |  |  |  | COC(=O)C[C@@H]1Cc2ccccc2[C@H](CCN2CCCC2)O1 (racemic) | 
11 |  | 26 |  | 9 | 234 | CCCCCCCCN1CCC2(CC1)OC(CCO)Cc1ccccc12 (racemic) | 
12 |  | 673 |  | 1.2 | 785 | COC(=O)C[C@@H]1Cc2ccccc2[C@H](CN2CCC(c3ccccc3)CC2)O1 (racemic) | 
13 |  | 519 |  |  |  | COC(=O)C[C@@H]1Cc2ccccc2[C@H](CCN2CCCCC2)O1 (racemic) | 
14 |  | 52 |  | 0.4 | 20 | OCC[C@@H]1Cc2ccccc2[C@H](CCN2CCC(c3ccccc3)CC2)O1 (racemic) | 
15 |  | 39 |  | 15 | 610 | COC(=O)CC1Cc2ccccc2C2(CCN(CCCc3ccccc3)CC2)O1 (racemic) | 
